# Lmaj promast = inhibitors of Leishmania major promastigote growth; Leishmania major promastigotes, resazurin fluorescence viability; inhibition, % at 10 µM; hit rate 9% among 200,000; AID 1063; in the data active = inhibition above about 50%;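 note: promastigotes grown with compound for 44 hours at 28 °C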
# HCT116 bCat-KO = beta-catenin-lacking colon tumor cell growth suppression; AID 818; HCT116 beta-catenin knockout viability, CellTiter-Glo, 60 h; active compounds read low; hit rate 1.5% among 140,000; viability, % at 10 µM;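 active = viability at or under a set limit, the compound median less 4 SD, cut at about 6% in these data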;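 note: 0% = Hyamine 1622 control at 20 µM and 100% = untreated cell control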
# TNAP inh hi DEA = inhibitors of human TNAP at high phosphate acceptor concentration; inhibition, % at 20 µM; purified TNAP, CDP-star luminescence, 1 M DEA; hit rate 0.03% among 200,000;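 active = over 50% inhibition of tissue-nonspecific alkaline phosphatase at 20 µM in the single-dose screen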;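 note: plate controls were DMSO wells for no effect and EDTA-quenched wells as full inhibition for full effect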
# Target sequence (P05186 whole entry, looked up): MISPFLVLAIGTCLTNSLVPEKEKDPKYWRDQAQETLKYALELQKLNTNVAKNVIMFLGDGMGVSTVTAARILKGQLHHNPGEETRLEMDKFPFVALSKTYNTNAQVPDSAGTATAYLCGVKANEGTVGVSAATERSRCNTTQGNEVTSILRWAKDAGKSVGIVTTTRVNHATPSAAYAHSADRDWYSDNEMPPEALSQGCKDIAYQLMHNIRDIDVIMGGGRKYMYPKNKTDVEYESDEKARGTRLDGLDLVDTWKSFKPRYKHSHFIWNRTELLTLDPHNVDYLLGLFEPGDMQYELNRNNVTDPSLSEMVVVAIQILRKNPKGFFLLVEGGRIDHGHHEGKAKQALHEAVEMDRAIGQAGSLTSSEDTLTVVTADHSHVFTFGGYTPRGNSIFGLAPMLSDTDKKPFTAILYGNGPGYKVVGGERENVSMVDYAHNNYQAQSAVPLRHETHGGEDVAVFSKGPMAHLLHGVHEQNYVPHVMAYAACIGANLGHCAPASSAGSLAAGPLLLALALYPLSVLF
# TNAP inh no acc = TNAP (human) inhibition, acceptor-free conditions | AID 1012 | P05186 | hit rate 0.26% among 200,000 | inhibition, % at 20 µM | purified TNAP, CDP-star luminescence, 30 min;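 active = tissue-nonspecific alkaline phosphatase inhibition above about 50% at 20 µM in the single-dose screen, limit read from the data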;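 note: 0% = DMSO negative control and 100% = EDTA positive control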
# PTEN del growth = growth suppressors of cells with PTEN tumor suppressor deletion | HCT116 PTEN-null viability, CellTiter-Glo, 60 h; active compounds read low | viability, % at 10 µM | hit rate 1.2% among 140,000;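 active = viability at or below a set limit, 4 SD under the median of all tested compounds, cut at about 3.7% in these data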;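 note: PTEN knockout HCT116 line with beta catenin targeted HCT116 as companion control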
# TNAP act hi DEA = increases human TNAP activity under high phosphate acceptor concentration; 200,000 tested, under 10 active; purified TNAP, CDP-star luminescence, 1 M DEA, 30 min; active compounds read high; 0 = EDTA background, 1 = DMSO-only activity; activation factor at 20 µM; P05186;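 active = activation factor at least 2 at 20 µM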
#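 Dosing: 20 µM single point. System: human TNAP. Amount: TNAP 1/800 final. Incubation: 30 min, room temperature. Read-out: TNAP activation factor scaled between EDTA and DMSO control wells. Signal: luminescence from CDP-star hydrolysis. Medium: 1 M DEA, pH 9.8, Mg2+, Zn2+. Control set: EDTA negative control, DMSO positive control.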
# * marks the source's active call; other numbers are inactive results; nt = no result shown. In the library only some 9.6% were active in any assay of this set; here they are far more common.
SMILES,Lmaj promast,HCT116 bCat-KO,TNAP inh hi DEA,TNAP inh no acc,PTEN del growth,TNAP act hi DEA
CCOC(=O)CNC(=O)N1CCCC(C(=O)c2ccc3c(c2)OCO3)C1 (stereo not given),-4,nt,0,-9,nt,1
NC(=S)n1[nH]c(-c2ccc([N+](=O)[O-])cc2)c(N=Nc2ccc(O)cc2)c1=O,97*,78,29,8,90,0.7
Cn1c(=O)c(C(=O)COC(=O)c2cc(-c3ccco3)nc3ccccc23)c(N)n(Cc2ccccc2)c1=O,99*,85,5,8,80,0.9
Cc1ccc([N+](=O)[O-])cc1S(=O)(=O)NCCc1c(C)[nH]c2ccccc12,96*,88,-1,-5,82,1
Cn1cc(CN2CCCC(C(=O)c3ccc(-c4ccccc4)cc3)C2)cn1 (stereo not given),91*,nt,-4,-8,nt,1
c1ccc(-c2ccccc2OCCOCCN2CCNCC2)cc1,82*,nt,-5,-8,nt,1.1
CCc1ccc(/C=C2\Oc3cc(OC(=O)N4CCOCC4)ccc3C2=O)cc1,93*,70,0,-11,59,1
Cc1ccc(C)c(NS(=O)(=O)c2cc(C(=O)N3CCCC3)ccc2Cl)c1,12,nt,-1,-1,nt,1
N/C(=N\NC(=O)c1sccc1OCc1ccc(Cl)cc1Cl)c1ccccn1,100*,nt,-3,-28,nt,1
O=C(c1ccccc1)N1CCN(C2c3cccc4cccc(c34)C2NS(=O)(=O)c2ccccc2)CC1 (stereo not given),99*,71,-5,-10,61,1.1
CC(=O)C1=C(C)NC(SCSc2ccccc2)=C(C#N)C1c1cccnc1 (stereo not given),100*,72,6,-5,72,0.9
C=CCN1C(=O)CSc2ccc(C(=O)NCc3cccs3)cc21,16,nt,-6,-8,nt,1.1
CC(C)Oc1cccc(C(=O)C2CCCN(Cc3ccc4nonc4c3)C2)c1 (stereo not given),83*,nt,-4,-7,nt,1
COc1ccc(Cl)cc1N(CC(=O)Nc1cccc(SC)c1)S(C)(=O)=O,61*,79,0,-1,66,1
O=S(=O)(Oc1ccccc1/C=N/n1cnnc1)c1ccccc1,1,nt,7,-12,nt,0.9
CCNC(=S)Nc1ccc(OCC)cc1,65*,103,1,-12,97,1
Cn1c(C(=O)OC(C(=O)NC2CCCC2)c2cccnc2)cc2sccc21 (stereo not given),98*,74,1,-9,70,1
CCCOc1ccc(C(=O)CCC(=O)OCC(=O)Nc2ccc(Oc3ccccc3)cc2)cc1,-5,93,-2,-13,92,1
Nc1n[nH]c(-c2ccc(Br)cc2)c1Cl,10,73,-3,81*,68,1
O=C(CCc1nc2ccccc2c(=O)[nH]1)OCCOc1ccc(Cl)cc1,-3,nt,0,-2,nt,1
CN(Cc1ccccc1)C(=O)c1ccccc1Br,-9,82,2,6,84,1
COc1ccc(-c2cc(-c3ccccc3O)[nH]n2)cc1OC,40,57,-7,-36,52,1.1
Cc1ccc(NC(=O)NCC2CCN(Cc3cccc(Cl)c3)CC2)c(Cl)c1,84*,nt,-7,-55,nt,1.1
CC(=O)N1CCCc2cc(S(=O)(=O)N(C)CCC#N)ccc21,-5,93,-7,-9,100,1.1
Cc1cc(C)c(S(=O)(=O)Nc2cc(SCC(=O)O)c(O)c3ccccc23)cc1C,99*,6,3,24,12,1
SMILES,Lmaj promast,HCT116 bCat-KO,TNAP inh hi DEA,TNAP inh no acc,PTEN del growth,TNAP act hi DEA
O=C(Nc1nccs1)C1Cc2ccccc2CN1S(=O)(=O)c1ccc(F)cc1 (stereo not given),66*,62,-4,-12,61,1
Cc1nn(Cc2c(Cl)cccc2Cl)c(C)c1NC(=O)c1cnn2c(C(F)F)cc(-c3ccccc3)nc12,67*,37,-5,-9,43,1
O=c1c2ccccc2nc(SCc2nnc(-c3ccccc3)o2)n1-c1ccc(F)cc1F,78*,103,-6,-9,78,1.1
O=C(Cc1ccccc1)NC(=S)Nc1ccc2oc(-c3ccccc3)nc2c1,-5,86,0,-7,81,1
CS(=O)(=O)N(CC(=O)Nc1cccc([N+](=O)[O-])c1)c1cccc(F)c1,11,nt,0,-2,nt,1
O=C1OCCN1/N=C/c1ccc([N+](=O)[O-])o1,93*,75,-2,-6,88,1
CCN(CCNC(=O)C1CCN(S(=O)(=O)c2c(C)noc2C)CC1)c1ccccc1,98*,nt,0,-7,nt,1
Cc1cccc(N2CCN(C(=O)Cc3ccc(-n4c(=O)[nH]c5ccsc5c4=O)cc3)CC2)c1C,-2,86,3,-4,78,1
Cc1noc(C)c1S(=O)(=O)N1CCCC(C(=O)c2cccc(OC(C)C)c2)C1 (stereo not given),56*,nt,-6,0,nt,1.1
COc1ccc(OC)c(NC(=O)CCCN2C(=S)NC(C)(C)CC2C)c1 (stereo not given),70*,89,-2,2,105,1
CC(=O)c1cccc(NC(=O)C=C(C)C)c1,98*,80,-6,-13,94,1.1
CC1CN(CCCCOc2cccc(Oc3ccccc3)c2)CC(C)O1 (stereo not given),-4,nt,-2,-10,nt,1
CCOc1ccc(/C=N/OCC(=O)Nc2ccc3c(c2)OCO3)cc1,-3,nt,-6,-20,nt,1.1
CC(CCc1ccccc1)NC(=O)C(=O)N1CCOCC1 (stereo not given),-5,nt,-6,-10,nt,1.1
Cc1nn(CC(=O)Nc2ccc3c(c2)nc2n3CCN(C3CCCCC3)C2)c(=O)c2ccccc12,72*,nt,-4,3,nt,1
COc1cc2c(cc1OC)C(c1cccs1)N(C(=O)c1cccnc1)CC2 (stereo not given),0,nt,1,-8,nt,1
CCOC(=O)C1CCCCN1Cc1cccc(F)c1 (stereo not given),-4,92,0,-16,103,1
O=C(CSc1ccc(-c2ccc(F)cc2)nn1)N1CCOCC1,-2,nt,-3,-10,nt,1
O=C(Nc1ncc(Cc2ccccc2Cl)s1)c1ccc([N+](=O)[O-])cc1,-4,60,2,-13,61,1
Cc1ccc(C(=O)OC(C(=O)Nc2ccc(Cl)cc2C(F)(F)F)c2ccccc2)cc1 (stereo not given),69*,89,-3,-2,79,1
CCOc1ccc(OCCn2nnc3ccccc3c2=O)cc1,-3,nt,-6,-19,nt,1.1
CCN1C(=O)C(Cc2nc3ccccc3c(=O)n2-c2ccccc2)c2ccccc21 (stereo not given),21,96,-5,-6,95,1.1
